Measurements taken from ChEMBL document CHEMBL4004797, “Design and synthesis of formononetin-dithiocarbamate hybrids that inhibit growth and migration of PC-3 cells via MAPK/Wnt signaling pathways” (Eur J Med Chem, 2017).
The source made the active and inactive calls. No cut-off for these calls is given here.

Assays:
[1] = test system: PC-3; experiment: Cytotoxicity against human PC3 cells assessed as inhibition of cell viability after 48 hrs by MTT assay; format: functional, cell-based; details: for IC50: PC-3, 48 h
In short: (§1)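 Cells grown in RPMI 1640 with 10% FBS, penicillin and streptomycin at 37 °C under 5% CO2. After 24 h, medium replaced with medium containing various concentrations. Exposure 48 h, then MTT read-out at 570 nm. IC50 is the concentration giving 50% proliferation inhibition, from dose-response curves; mean ± SD of three independent experiments.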

[2] = test system: MGC-803; experiment: Cytotoxicity against human MGC803 cells assessed as inhibition of cell viability after 48 hrs by MTT assay; format: functional, cell-based; details: MGC-803, 48 h; in short: as §1
[3] = test system: ECa-109 cell line; experiment: Cytotoxicity against human EC109 cells assessed as inhibition of cell viability after 48 hrs by MTT assay; format: functional, cell-based; details: ECa-109, 48 h; in short: as §1
[4] = test system: PC-3; experiment: Cell cycle arrest in human PC3 cells assessed as accumulation at G1 phase at 0.1 uM after 48 hrs by propidium iodide staining-based flow cytometric method (reference value: 54.65%); format: functional
[5] = test system: PC-3; experiment: Induction of apoptosis in human PC3 cells assessed as late apoptotic cells at 0.5 uM after 48 hrs by annexin V-FITC/propidium iodide staining-based flow cytometric method (reference value: 1.3%); format: functional
[6] = test system: PC-3; experiment: Anticlonogenic activity against human PC3 cells at 2.5 uM after 1 week by crystal violet staining-based assay; format: functional, cell-based
In short: (§2)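 PC-3 cells seeded, grown 24 h, then given fresh medium containing a range of concentrations and treated for one week. Washed with PBS, fixed in 4% paraformaldehyde, stained with 0.1% crystal violet, imaged. Colonies counted and colony formation efficiency calculated relative to control. Three independent experiments.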

[7] = test system: PC-3; experiment: Downregulation of beta-catenin levels in human PC3 cells after 48 hrs by Western blot method; format: functional, cell-based
In short: (§3)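 Wnt pathway proteins probed by Western blot in PC-3 cells after 48 h at 0, 0.1, 0.5 or 2.5 μM. RIPA lysis, SDS-PAGE, nitrocellulose, overnight primary antibody at 4 °C, ECL detection. Expression quantified from three independent experiments.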

[8] = test system: PC-3; experiment: Downregulation of TCF4 levels in human PC3 cells after 48 hrs by Western blot method; format: functional, cell-based; in short: as §3
[9] = test system: PC-3; experiment: Downregulation of cyclin D1 levels in human PC3 cells after 48 hrs by Western blot method; format: functional, cell-based
In short: (§4)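 PC-3 cells treated 48 h at 0, 0.1, 0.5 or 2.5 μM, then lysed in RIPA buffer with protease inhibitors. Protein measured by BCA, separated by SDS-PAGE, transferred to nitrocellulose, blocked in 5% milk, probed overnight at 4 °C for cyclin D1, CDK4, cyclin A and cyclin B1, detected by ECL. Bands quantified; three independent experiments.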

[10] = test system: PC-3; experiment: Anticlonogenic activity against human PC3 cells assessed as colony formation efficiency at 2.5 uM after 1 week by crystal violet staining-based assay relative to control; format: functional; in short: as §2
[11] = test system: PC-3; experiment: Downregulation of CDK4 levels in human PC3 cells after 48 hrs by Western blot method; format: functional, cell-based; in short: as §4
[12] = test system: PC-3; experiment: Induction of apoptosis in human PC3 cells assessed as late apoptotic cells at 0.1 uM after 48 hrs by annexin V-FITC/propidium iodide staining-based flow cytometric method (reference value: 1.3%); format: functional
[13] = test system: PC-3; experiment: Cell cycle arrest in human PC3 cells assessed as accumulation at G1 phase at 0.5 uM after 48 hrs by propidium iodide staining-based flow cytometric method (reference value: 54.65%); format: functional
[14] = test system: PC-3; experiment: Cell cycle arrest in human PC3 cells assessed as accumulation at S phase at 2.5 uM after 48 hrs by propidium iodide staining-based flow cytometric method (reference value: 26.54%); format: functional
[15] = test system: PC-3; experiment: Cell cycle arrest in human PC3 cells assessed as accumulation at S phase at 0.5 uM after 48 hrs by propidium iodide staining-based flow cytometric method (reference value: 26.54%); format: functional
[16] = test system: PC-3; experiment: Cell cycle arrest in human PC3 cells assessed as accumulation at G1 phase at 2.5 uM after 48 hrs by propidium iodide staining-based flow cytometric method (reference value: 54.65%); format: functional
[17] = test system: PC-3; experiment: Upregulation of Bax levels in human PC3 cells at 0.1 to 2.5 uM after 48 hrs by Western blot method; format: functional, cell-based
In short: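 Bax protein measured by Western blot in PC-3 cells after 48 h at 0, 0.1, 0.5 or 2.5 μM: RIPA lysis, SDS-PAGE, nitrocellulose transfer, overnight primary antibody at 4 °C, ECL detection.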

[18] = test system: PC-3; experiment: Cytotoxicity against human PC3 cells assessed as inhibition of cell growth at 2.5 uM after 6 to 12 hrs by MTT assay; format: functional, cell-based
[19] = test system: PC-3; experiment: Induction of apoptosis in human PC3 cells assessed as early apoptotic cells at 0.5 uM after 48 hrs by annexin V-FITC/propidium iodide staining-based flow cytometric method (reference value: 4.7%); format: functional
[20] = test system: PC-3; experiment: Downregulation of p38 levels in human PC3 cells after 48 hrs by Western blot analysis; format: functional, cell-based
In short: (§5)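 PC-3 cells exposed 48 h to 0, 0.1, 0.5 or 2.5 μM. RIPA lysates, BCA protein assay, SDS-PAGE, nitrocellulose transfer, 5% milk block, primary antibodies overnight at 4 °C against p-ERK, p-c-Jun, c-Myc, p38 and p-p38, secondary 1:5000 for 2 h, ECL detection. Levels quantified from three independent experiments.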

[21] = test system: PC-3; experiment: Cell cycle arrest in human PC3 cells assessed as accumulation at G2 phase at 0.5 uM after 48 hrs by propidium iodide staining-based flow cytometric method (reference value: 18.31%); format: functional
[22] = test system: PC-3; experiment: Antimigratory activity in human PC3 cells at 0.1 to 2.5 uM after 48 hrs by Hoechst 33258 staining-based transwell assay; format: functional, cell-based
In short: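 Transwell migration: upper chamber holds 10^4 PC-3 cells in medium with 1% FBS plus 0, 0.1, 0.5 or 2.5 μM compound. Lower chamber holds medium with 20% FBS as chemoattractant. After 48 h both chambers washed with PBS, stained with Hoechst 33258, and migrated cells counted by high-content imaging. Three independent experiments.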

[23] = test system: PC-3; experiment: Upregulation of Axin levels in human PC3 cells after 48 hrs by Western blot method; format: functional, cell-based; in short: as §3
[24] = test system: PC-3; experiment: Cell cycle arrest in human PC3 cells assessed as accumulation at G2 phase at 2.5 uM after 48 hrs by propidium iodide staining-based flow cytometric method (reference value: 18.31%); format: functional
[25] = test system: PC-3; experiment: Induction of apoptosis in human PC3 cells assessed as early apoptotic cells at 2.5 uM after 48 hrs by annexin V-FITC/propidium iodide staining-based flow cytometric method (reference value: 4.7%); format: functional
[26] = test system: PC-3; experiment: Cell cycle arrest in human PC3 cells assessed as accumulation at S phase at 0.1 uM after 48 hrs by propidium iodide staining-based flow cytometric method (reference value: 26.54%); format: functional
[27] = test system: GES1; experiment: Cytotoxicity against human GES-1 cells assessed as inhibition of cell viability after 48 hrs by MTT assay; format: cell-based; details: GES1, 48 h; in short: as §1
[28] = test system: PC-3; experiment: Induction of apoptosis in human PC3 cells assessed as late apoptotic cells at 2.5 uM after 48 hrs by annexin V-FITC/propidium iodide staining-based flow cytometric method (reference value: 1.3%); format: functional
[29] = test system: PC-3; experiment: Induction of apoptosis in human PC3 cells assessed as early apoptotic cells at 0.1 uM after 48 hrs by annexin V-FITC/propidium iodide staining-based flow cytometric method (reference value: 4.7%); format: functional
[30] = biological target: MAP kinase p38 (Homo sapiens) (UniProt O15264+Q15759+Q16539+P53778); experiment: Inhibition of p38 phosphorylation in human PC3 cells after 48 hrs by Western blot analysis; format: cell-based; in short: as §5
[31] = biological target: Myc proto-oncogene protein (Homo sapiens) (UniProt P01106); experiment: Inhibition of c-Myc expression in human PC3 cells after 48 hrs by Western blot analysis
[32] = biological target: Transcription factor Jun (Homo sapiens) (UniProt P05412); experiment: Inhibition of c-Jun phosphorylation in human PC3 cells after 48 hrs by Western blot analysis; format: cell-based; in short: as §5
[33] = test system: PC-3; experiment: Cell cycle arrest in human PC3 cells assessed as accumulation at G2 phase at 0.1 uM after 48 hrs by propidium iodide staining-based flow cytometric method (reference value: 18.31%); format: functional
[34] = species on record: Homo sapiens; experiment: Inhibition of ERK phosphorylation in human PC3 cells after 48 hrs by Western blot analysis; format: cell-based; in short: as §5

Sequence of Transcription factor Jun (Homo sapiens) (P05412 whole entry): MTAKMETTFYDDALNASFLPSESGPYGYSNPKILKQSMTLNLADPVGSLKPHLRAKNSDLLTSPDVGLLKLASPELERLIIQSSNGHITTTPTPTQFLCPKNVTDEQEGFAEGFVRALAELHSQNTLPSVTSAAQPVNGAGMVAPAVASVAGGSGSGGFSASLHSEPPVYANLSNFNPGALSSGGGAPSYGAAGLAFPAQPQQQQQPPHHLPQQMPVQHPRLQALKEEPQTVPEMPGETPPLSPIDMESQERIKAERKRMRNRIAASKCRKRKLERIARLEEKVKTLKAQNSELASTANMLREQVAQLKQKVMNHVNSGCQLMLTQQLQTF
Sequence of Myc proto-oncogene protein (Homo sapiens) (P01106 whole entry): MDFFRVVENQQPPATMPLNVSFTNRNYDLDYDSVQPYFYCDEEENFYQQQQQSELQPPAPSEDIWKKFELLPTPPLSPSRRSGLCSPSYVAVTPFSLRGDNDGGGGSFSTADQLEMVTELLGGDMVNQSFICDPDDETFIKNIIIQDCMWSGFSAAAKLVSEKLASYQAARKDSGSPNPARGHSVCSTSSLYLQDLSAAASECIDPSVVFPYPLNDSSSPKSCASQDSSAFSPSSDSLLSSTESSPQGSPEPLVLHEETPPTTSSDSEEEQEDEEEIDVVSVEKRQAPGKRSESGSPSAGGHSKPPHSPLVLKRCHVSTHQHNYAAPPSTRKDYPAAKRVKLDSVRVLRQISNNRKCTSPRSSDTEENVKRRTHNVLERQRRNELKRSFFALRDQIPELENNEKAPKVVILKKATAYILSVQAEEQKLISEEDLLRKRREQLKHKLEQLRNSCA

Structure (SMILES): COc1ccc(-c2coc3cc(OCCCSC(=S)N4CCN(C(C)=O)CC4)ccc3c2=O)cc1
- IC50 [1]: 4.31 µM
- IC50 [2]: 39.4 µM
- IC50 [3]: 24.7 µM

Structure (SMILES): O=c1[nH]cc(F)c(=O)[nH]1 [FLUOROURACIL]
- IC50 [1]: 29.3 µM
- IC50 [2]: 7.21 µM
- IC50 [3]: 10.3 µM

Structure (SMILES): COc1ccc(-c2coc3cc(OCCCCBr)ccc3c2=O)cc1
- IC50 [1]: 55.6 µM
- IC50 [2]: 52.7 µM
- IC50 [3]: 66.3 µM

Structure (SMILES): COc1ccc(-c2coc3cc(OCCCCSC(=S)N4CCN(C(=O)OC(C)(C)C)CC4)ccc3c2=O)cc1
- IC50 [1]: 4.61 µM
- IC50 [2]: 31.3 µM
- IC50 [3]: 8.84 µM

Structure (SMILES): COc1ccc(-c2coc3cc(OCCCBr)ccc3c2=O)cc1
- IC50 [1]: 62.6 µM
- IC50 [2]: 64.9 µM
- IC50 [3]: 39.7 µM

Structure (SMILES): COc1ccc(-c2coc3cc(OCCCCCBr)ccc3c2=O)cc1
- IC50 [1]: 44.8 µM
- IC50 [2]: > 100 µM
- IC50 [3]: 59.1 µM

Structure (SMILES): COc1ccc(-c2coc3cc(OCCCSC(=S)N4CCN(C)CC4)ccc3c2=O)cc1
- IC50 [1]: 2.21 µM
- IC50 [2]: 21.9 µM
- IC50 [3]: 24.2 µM

Structure (SMILES): COc1ccc(-c2coc3cc(OCCSC(=S)N4CCN(C(=O)OC(C)(C)C)CC4)ccc3c2=O)cc1
- IC50 [1]: 3.64 µM
- IC50 [2]: 11.6 µM
- IC50 [3]: 4.09 µM

Structure (SMILES): COc1ccc(-c2coc3cc(O)ccc3c2=O)cc1 [FORMONONETIN]
- IC50 [1]: 57 µM
- IC50 [2]: > 100 µM
- IC50 [3]: > 100 µM

Structure (SMILES): COc1ccc(-c2coc3cc(OCCCSC(=S)N4CCCC4)ccc3c2=O)cc1
- IC50 [1]: 19.4 µM
- IC50 [2]: 40 µM
- IC50 [3]: 30.8 µM

Structure (SMILES): COc1ccc(-c2coc3cc(OCCCSC(=S)N4CCN(Cc5ccccc5)CC4)ccc3c2=O)cc1
- IC50 [1]: 14.9 µM
- IC50 [2]: 43.8 µM
- IC50 [3]: 25.3 µM

Structure (SMILES): COc1ccc(-c2coc3cc(OCCCSC(=S)N4CCOCC4)ccc3c2=O)cc1
- IC50 [1]: 27.4 µM
- IC50 [2]: 49.6 µM
- IC50 [3]: 34 µM

Structure (SMILES): CCN1CCN(C(=S)SCCCOc2ccc3c(=O)c(-c4ccc(OC)cc4)coc3c2)CC1
- IC50 [1]: 7.08 µM
- IC50 [2]: 54 µM
- IC50 [3]: 36.9 µM

Structure (SMILES): COc1ccc(-c2coc3cc(OCCBr)ccc3c2=O)cc1
- IC50 [1]: 41.9 µM
- IC50 [2]: > 100 µM
- IC50 [3]: 55.1 µM

Structure (SMILES): COc1ccc(-c2coc3cc(OCCCSC(=S)N4CCN(c5ccccn5)CC4)ccc3c2=O)cc1
- IC50 [1]: 17.4 µM
- IC50 [2]: 42 µM
- IC50 [3]: 38.3 µM

Structure (SMILES): COc1ccc(-c2coc3cc(OCCCSC(=S)N4CCN(C(=O)OC(C)(C)C)CC4)ccc3c2=O)cc1
- Activity [4]: 55.6%
- Activity [5]: 1.3%
- Activity [6]: Dose-dependent effect
- Activity [1]: Dose-dependent effect
- IC50 [1]: 1.97 µM
- Activity [7]: Dose-dependent effect
- Activity [8]: Dose-dependent effect
- IC50 [2]: 6.07 µM
- Activity [9]: Dose-dependent effect
- Activity [10]: 6%
- Activity [11]: Dose-dependent effect
- Activity [12]: 1.1%
- Activity [13]: 61.29%
- Activity [14]: 10.33%
- Activity [15]: 29.69%
- Activity [16]: 83.32%
- Activity [17]: inactive
- growth inhibition (GI) [18]: Active
- Activity [19]: 5.7%
- Activity [20]: Dose-dependent effect
- Activity [21]: 9.1%
- Activity [22]: Dose-dependent effect
- Activity [23]: Dose-dependent effect
- Activity [24]: 3.66%
- Activity [25]: 5.5%
- IC50 [3]: 3.54 µM
- Activity [26]: 26.75%
- IC50 [27]: > 100 µM
- Activity [28]: 0.9%
- Activity [29]: 6.2%
- inhibition [30]: Dose-dependent effect
- inhibition [31]: Dose-dependent effect
- inhibition [32]: Dose-dependent effect
- Activity [33]: 17.3%
- inhibition [34]: Dose-dependent effect
